Results reported in ChEMBL document CHEMBL5096172, “Tricyclic Triazoles as σ1 Receptor Antagonists for Treating Pain” (J Med Chem, 2021).

How the values were obtained:
[1] = Clearance in CD-1 mouse at 10 mg/kg, po by HPLC-MS/MS analysis relative to liver blood flow; format: ADME, organism-based; conditions: in vivo
Summary of the method: (§1)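 Male Wistar rats (250−300 g, groups of 2) or male CD1 mice (25−30 g, groups of 16) dosed 10 mg/kg orally in 0.5% HPMC or 1 mg/kg iv in saline. Blood taken over time from saphenous vein or by intracardiac puncture into heparin tubes. Plasma spun at 4 °C, stored −80 °C, assayed by HPLC−MS/MS after protein precipitation. Noncompartmental analysis.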

[2] = Clearance in wistar rat at 10 mg/kg, po by HPLC-MS/MS analysis relative to liver blood flow; format: ADME, organism-based; conditions: in vivo; summary of the method: as §1

Cc1cc(OCCN2CCOCC2)nn1-c1ccc2ccccc2c1
CL [1]: 65% | CL [2]: 109%
